pIC50, pKi: −log10 of the molar value.
How the values were obtained:
[1] = biological target: Acetylcholinesterase (Electrophorus electricus, UniProt O42275); experiment: Inhibition of Electrophorus electricus AChE using acetylthiocholine iodide as substrate preincubated for 20mins before the addition of substrate by Ellman's method; conditions: for pKi: read-out: Ki
[2] = biological target: Cholinesterase (Equus caballus, UniProt P81908); experiment: Inhibition of equine serum BChE using butyrylthiocholine iodide as substrate preincubated for 20mins before the addition of substrate by Ellman's method; conditions: for pKi: read-out: Ki
[3] = biological target: Acetylcholinesterase (Electrophorus electricus) (UniProt O42275); experiment: Mixed type inhibition of Electrophorus electricus AChE by Lineweaver-Burk plot analysis
Summary of the method: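 Ellman kinetics at 30 °C in pH 8.0 Tris-HCl with DTNB. Enzyme plus inhibitor (3 concentrations and a water blank) was preincubated for 20 min, then ATChI was added at 0.9375, 0.625, 0.325 or 0.1875 mM. A415 was read every minute for 30 min, in triplicate. Mode, Ki and Ki' came from Lineweaver-Burk, Dixon and Cornish-Bowden plots.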

Sequence of Acetylcholinesterase (O42275 whole entry): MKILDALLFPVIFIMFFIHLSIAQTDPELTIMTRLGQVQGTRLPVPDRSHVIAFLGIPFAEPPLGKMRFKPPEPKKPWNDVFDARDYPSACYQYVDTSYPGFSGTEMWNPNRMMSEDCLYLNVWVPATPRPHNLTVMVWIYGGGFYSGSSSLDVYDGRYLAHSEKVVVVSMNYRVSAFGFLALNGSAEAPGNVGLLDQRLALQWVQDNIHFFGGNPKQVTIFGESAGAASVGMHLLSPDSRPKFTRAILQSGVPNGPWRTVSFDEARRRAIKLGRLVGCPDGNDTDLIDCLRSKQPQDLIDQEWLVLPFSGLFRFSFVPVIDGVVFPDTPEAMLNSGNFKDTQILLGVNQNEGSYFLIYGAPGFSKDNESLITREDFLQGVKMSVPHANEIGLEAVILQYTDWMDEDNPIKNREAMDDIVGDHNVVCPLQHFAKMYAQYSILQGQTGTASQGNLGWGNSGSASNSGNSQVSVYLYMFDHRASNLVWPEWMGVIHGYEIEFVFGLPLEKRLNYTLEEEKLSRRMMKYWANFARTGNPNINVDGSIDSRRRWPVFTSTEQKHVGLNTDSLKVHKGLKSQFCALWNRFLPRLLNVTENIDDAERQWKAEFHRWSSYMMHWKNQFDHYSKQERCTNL
Sequence of Cholinesterase (P81908 whole entry): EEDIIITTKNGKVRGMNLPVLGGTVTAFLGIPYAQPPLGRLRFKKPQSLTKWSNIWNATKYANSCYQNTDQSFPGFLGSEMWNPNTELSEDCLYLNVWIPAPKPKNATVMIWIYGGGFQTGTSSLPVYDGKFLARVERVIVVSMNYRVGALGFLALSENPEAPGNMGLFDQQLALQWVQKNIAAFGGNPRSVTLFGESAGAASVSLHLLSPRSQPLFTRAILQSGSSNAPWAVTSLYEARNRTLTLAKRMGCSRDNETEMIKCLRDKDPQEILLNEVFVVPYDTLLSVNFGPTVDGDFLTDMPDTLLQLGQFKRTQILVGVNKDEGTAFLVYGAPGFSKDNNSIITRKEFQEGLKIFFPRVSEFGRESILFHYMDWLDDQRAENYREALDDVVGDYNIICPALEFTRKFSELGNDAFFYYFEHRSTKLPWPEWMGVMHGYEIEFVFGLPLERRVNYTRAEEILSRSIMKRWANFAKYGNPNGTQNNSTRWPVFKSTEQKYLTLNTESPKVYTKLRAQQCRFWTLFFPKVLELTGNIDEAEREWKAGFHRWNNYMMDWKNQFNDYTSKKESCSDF
Sequence of Acetylcholinesterase (Electrophorus electricus) (O42275 24-633 limits assumed): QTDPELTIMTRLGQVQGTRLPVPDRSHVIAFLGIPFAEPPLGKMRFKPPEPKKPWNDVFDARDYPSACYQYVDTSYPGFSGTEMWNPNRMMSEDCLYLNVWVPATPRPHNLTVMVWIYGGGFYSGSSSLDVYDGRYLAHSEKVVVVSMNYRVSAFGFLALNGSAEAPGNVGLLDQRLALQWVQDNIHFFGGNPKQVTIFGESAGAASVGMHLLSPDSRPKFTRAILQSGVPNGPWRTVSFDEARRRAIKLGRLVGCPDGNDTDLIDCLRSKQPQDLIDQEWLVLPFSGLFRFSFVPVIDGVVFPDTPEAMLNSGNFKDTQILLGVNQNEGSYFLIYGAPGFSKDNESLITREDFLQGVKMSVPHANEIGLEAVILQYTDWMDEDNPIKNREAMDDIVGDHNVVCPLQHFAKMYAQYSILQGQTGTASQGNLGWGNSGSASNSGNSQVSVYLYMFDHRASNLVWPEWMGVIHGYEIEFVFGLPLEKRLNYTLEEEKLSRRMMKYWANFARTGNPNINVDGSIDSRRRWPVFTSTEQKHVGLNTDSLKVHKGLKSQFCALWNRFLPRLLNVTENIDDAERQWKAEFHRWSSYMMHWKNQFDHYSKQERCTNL

SMILES | pKi [1] | pKi [2] | pIC50 [1] | Ki [1] | Ki [2] | Kiuc [3] | pIC50 [2]
CC1(C)CC[C@]2(C(=O)OCc3ccc(Cl)cc3)CC[C@]3(C)C(=CC[C@@H]4[C@@]5(C)C[C@@H](O)[C@H](O)C(C)(C)[C@@H]5CC[C@]43C)[C@@H]2C1 | < 4.52 | < 4.52 |  |  |  |  | 
CC1(C)CC[C@]2(C(=O)NCc3ccccc3)CC[C@]3(C)C(=CC[C@@H]4[C@@]5(C)C[C@@H](OC(=O)CCl)[C@H](OC(=O)CCl)C(C)(C)[C@@H]5CC[C@]43C)[C@@H]2C1 | 4.60 |  | 4.70 |  |  |  | 
CCCCCCCCCCCCCCCCCCOC(=O)[C@]12CCC(C)(C)C[C@H]1C1=CC[C@@H]3[C@@]4(C)C[C@@H](O)[C@H](O)C(C)(C)[C@@H]4CC[C@@]3(C)[C@]1(C)CC2 |  |  |  | ND(Insoluble) | ND(Insoluble) |  | 
CC(=O)O[C@H]1C[C@]2(C)[C@H]3CC=C4[C@@H]5CC(C)(C)CC[C@]5(C(=O)O)CC[C@@]4(C)[C@]3(C)CC[C@H]2C(C)(C)[C@H]1OC(C)=O | < 4.70 | < 4.70 |  |  |  |  | 
CC1(C)CC[C@]2(C(=O)O)CC[C@]3(C)C(=CC[C@@H]4[C@@]5(C)C[C@H](OC(=O)CCl)[C@H](OC(=O)CCl)C(C)(C)[C@@H]5CC[C@]43C)[C@@H]2C1 | 5.16 |  | 5.18 |  |  | 9.36 µM | 
C=CCOC(=O)[C@]12CCC(C)(C)C[C@H]1C1=CC[C@@H]3[C@@]4(C)C[C@@H](O)[C@H](O)C(C)(C)[C@@H]4CC[C@@]3(C)[C@]1(C)CC2 | < 4.52 | < 4.52 |  |  |  |  | 
C=CCCOC(=O)[C@]12CCC(C)(C)C[C@H]1C1=CC[C@@H]3[C@@]4(C)C[C@@H](O)[C@H](O)C(C)(C)[C@@H]4CC[C@@]3(C)[C@]1(C)CC2 | 5.48 | < 5.00 | 5.20 |  |  | 11.5 µM | 
CC(=O)O[C@@H]1C[C@]2(C)[C@H]3CC=C4[C@@H]5CC(C)(C)CC[C@]5(C(N)=O)CC[C@@]4(C)[C@]3(C)CC[C@H]2C(C)(C)[C@H]1OC(C)=O | < 4.70 | < 4.70 |  |  |  |  | 
COc1ccc(COC(=O)[C@]23CCC(C)(C)C[C@H]2C2=CC[C@@H]4[C@@]5(C)C[C@@H](O)[C@H](O)C(C)(C)[C@@H]5CC[C@@]4(C)[C@]2(C)CC3)cc1 | 5.19 | < 4.00 |  |  |  | 69.6 µM | 
C#CCOC(=O)[C@]12CCC(C)(C)C[C@H]1C1=CC[C@@H]3[C@@]4(C)C[C@@H](O)[C@H](O)C(C)(C)[C@@H]4CC[C@@]3(C)[C@]1(C)CC2 | < 5.00 | < 5.00 |  |  |  |  | 
CC1(C)CC[C@@]2(C(=O)OCc3ccc([N+](=O)[O-])cc3)CC[C@@]3(C)C(=CC[C@H]4[C@]5(C)C[C@H](O)[C@@H](O)C(C)(C)[C@H]5CC[C@@]43C)[C@H]2C1 (single isomer, unassigned) | 5.21 | < 5.40 | 5.13 |  |  | 7.22 µM | 
C#CCCOC(=O)[C@]12CCC(C)(C)C[C@H]1C1=CC[C@@H]3[C@@]4(C)C[C@@H](O)[C@H](O)C(C)(C)[C@@H]4CC[C@@]3(C)[C@]1(C)CC2 | 5.17 | < 4.70 | 4.93 |  |  | 32.5 µM | 
CC1(C)CC[C@]2(C(=O)NCc3ccccc3)CC[C@]3(C)C(=CC[C@@H]4[C@@]5(C)C[C@@H](O)[C@H](O)C(C)(C)[C@@H]5CC[C@]43C)[C@@H]2C1 | < 5.00 |  |  |  |  |  | 
CCCCCCCCCCCCOC(=O)[C@]12CCC(C)(C)C[C@H]1C1=CC[C@@H]3[C@@]4(C)C[C@@H](O)[C@H](O)C(C)(C)[C@@H]4CC[C@@]3(C)[C@]1(C)CC2 |  |  |  | ND(Insoluble) | ND(Insoluble) |  | 
CC1(C)CC[C@]2(C(=O)OCCO)CC[C@]3(C)C(=CC[C@@H]4[C@@]5(C)C[C@@H](O)[C@H](O)C(C)(C)[C@@H]5CC[C@]43C)[C@@H]2C1 | < 4.00 | < 4.00 |  |  |  |  | 
CC1(C)CC[C@]2(C(=O)OCCCCBr)CC[C@]3(C)C(=CC[C@@H]4[C@@]5(C)C[C@@H](O)[C@H](O)C(C)(C)[C@@H]5CC[C@]43C)[C@@H]2C1 | < 5.00 | < 5.00 |  |  |  |  | 
C=CCNC(=O)[C@]12CCC(C)(C)C[C@H]1C1=CC[C@@H]3[C@@]4(C)C[C@@H](OC(C)=O)[C@H](OC(C)=O)C(C)(C)[C@@H]4CC[C@@]3(C)[C@]1(C)CC2 | < 4.70 | < 4.70 |  |  |  |  | 
C#CCNC(=O)[C@]12CCC(C)(C)C[C@H]1C1=CC[C@@H]3[C@@]4(C)C[C@@H](O)[C@H](O)C(C)(C)[C@@H]4CC[C@@]3(C)[C@]1(C)CC2 | < 4.70 | < 4.70 |  |  |  |  | 
CC1(C)CC[C@]2(C(=O)O)CC[C@]3(C)C(=CC[C@@H]4[C@@]5(C)C[C@@H](OC(=O)CCl)[C@H](OC(=O)CCl)C(C)(C)[C@@H]5CC[C@]43C)[C@@H]2C1 | 4.88 |  | 4.82 |  |  | 19.8 µM | 
CC1(C)CC[C@]2(C(=O)OCCCCl)CC[C@]3(C)C(=CC[C@@H]4[C@@]5(C)C[C@@H](O)[C@H](O)C(C)(C)[C@@H]5CC[C@]43C)[C@@H]2C1 | 5.06 | < 5.22 | 5.39 |  |  | 3.45 µM | 

SMILES | pKi [1] | pKi [2] | pIC50 [1] | Ki [1] | Ki [2] | Kiuc [3] | pIC50 [2]
CC1(C)CC[C@]2(C(=O)OCC3CCCCC3)CC[C@]3(C)C(=CC[C@@H]4[C@@]5(C)C[C@@H](O)[C@H](O)C(C)(C)[C@@H]5CC[C@]43C)[C@@H]2C1 | 5.00 | < 4.85 | 5.41 |  |  | 2.67 µM | 
COC(=O)[C@]12CCC(C)(C)C[C@H]1C1=CC[C@@H]3[C@@]4(C)C[C@@H](O)[C@H](O)C(C)(C)[C@@H]4CC[C@@]3(C)[C@]1(C)CC2 [MASLINIC ACID METHYL ESTER] | < 4.30 | < 4.30 |  |  |  |  | 
CC1(C)CC[C@]2(C(=O)OCCC#CCl)CC[C@]3(C)C(=CC[C@@H]4[C@@]5(C)C[C@@H](O)[C@H](O)C(C)(C)[C@@H]5CC[C@]43C)[C@@H]2C1 | 5.24 | < 5.22 | 5.18 |  |  | 14.8 µM | 
CCOC(=O)[C@]12CCC(C)(C)C[C@H]1C1=CC[C@@H]3[C@@]4(C)C[C@@H](O)[C@H](O)C(C)(C)[C@@H]4CC[C@@]3(C)[C@]1(C)CC2 | 5.46 | < 4.85 | 5.33 |  |  | 4.67 µM | 
COC(=O)[C@]12CCC(C)(C)C[C@H]1C1=CC[C@@H]3[C@@]4(C)C[C@@H](OS(N)(=O)=O)[C@H](O)C(C)(C)[C@@H]4CC[C@@]3(C)[C@]1(C)CC2 | < 4.40 | < 4.40 |  |  |  |  | 
CC1(C)CC[C@]2(C(=O)OCCCO)CC[C@]3(C)C(=CC[C@@H]4[C@@]5(C)C[C@@H](O)[C@H](O)C(C)(C)[C@@H]5CC[C@]43C)[C@@H]2C1 | 4.70 | < 5.00 | 4.86 |  |  | 13.7 µM | 
CCNC(=O)[C@]12CCC(C)(C)C[C@H]1C1=CC[C@@H]3[C@@]4(C)C[C@@H](O)[C@H](O)C(C)(C)[C@@H]4CC[C@@]3(C)[C@]1(C)CC2 | < 4.70 | < 4.70 |  |  |  |  | 
CC1(C)CC[C@]2(C(=O)OCc3ccccc3)CC[C@]3(C)C(=CC[C@@H]4[C@@]5(C)C[C@@H](O)[C@H](O)C(C)(C)[C@@H]5CC[C@]43C)[C@@H]2C1 [BENZYL MASLINATE] | < 4.85 | < 4.85 |  |  |  |  | 
CC(=O)O[C@@H]1C[C@]2(C)[C@H]3CC=C4[C@@H]5CC(C)(C)CC[C@]5(C(=O)O)CC[C@@]4(C)[C@]3(C)CC[C@H]2C(C)(C)[C@H]1OC(C)=O | < 5.00 | < 5.00 |  |  |  |  | 
CC1(C)CC[C@]2(C(=O)OCc3ccc(Br)cc3)CC[C@]3(C)C(=CC[C@@H]4[C@@]5(C)C[C@@H](O)[C@H](O)C(C)(C)[C@@H]5CC[C@]43C)[C@@H]2C1 | < 4.70 | < 4.70 |  |  |  |  | 
CC(=O)O[C@H]1C[C@]2(C)[C@H]3CC=C4[C@@H]5CC(C)(C)CC[C@]5(C(=O)NCc5ccccc5)CC[C@@]4(C)[C@]3(C)CC[C@H]2C(C)(C)[C@H]1OC(C)=O | < 5.00 |  |  |  |  |  | 
C#CCNC(=O)[C@]12CCC(C)(C)C[C@H]1C1=CC[C@@H]3[C@@]4(C)C[C@@H](OC(C)=O)[C@H](OC(C)=O)C(C)(C)[C@@H]4CC[C@@]3(C)[C@]1(C)CC2 | 5.09 | < 4.85 | 4.82 |  |  |  | 
CC1(C)CC[C@]2(C(=O)NCc3ccccc3)CC[C@]3(C)C(=CC[C@@H]4[C@@]5(C)C[C@H](OC(=O)CCl)[C@H](OC(=O)CCl)C(C)(C)[C@@H]5CC[C@]43C)[C@@H]2C1 | 5.20 |  | 4.82 |  |  |  | 
CCCNC(=O)[C@]12CCC(C)(C)C[C@H]1C1=CC[C@@H]3[C@@]4(C)C[C@@H](OC(C)=O)[C@H](OC(C)=O)C(C)(C)[C@@H]4CC[C@@]3(C)[C@]1(C)CC2 | < 5.22 | < 5.22 |  |  |  |  | 
C=CCNC(=O)[C@]12CCC(C)(C)C[C@H]1C1=CC[C@@H]3[C@@]4(C)C[C@@H](O)[C@H](O)C(C)(C)[C@@H]4CC[C@@]3(C)[C@]1(C)CC2 | < 4.70 | < 4.70 |  |  |  |  | 
CC1(C)CC[C@]2(C(=O)OCc3cccc(Cl)c3)CC[C@]3(C)C(=CC[C@@H]4[C@@]5(C)C[C@@H](O)[C@H](O)C(C)(C)[C@@H]5CC[C@]43C)[C@@H]2C1 | < 5.00 | < 5.00 |  |  |  |  | 
CC(=O)O[C@@H]1C[C@]2(C)[C@H]3CC=C4[C@@H]5CC(C)(C)CC[C@]5(C(=O)NCc5ccccc5)CC[C@@]4(C)[C@]3(C)CC[C@H]2C(C)(C)[C@H]1OC(C)=O | 4.79 |  | 4.53 |  |  | 39.4 µM | 
CC1(C)CC[C@]2(C(N)=O)CC[C@]3(C)C(=CC[C@@H]4[C@@]5(C)C[C@@H](O)[C@H](O)C(C)(C)[C@@H]5CC[C@]43C)[C@@H]2C1 | < 4.70 | 4.74 |  |  |  |  | 4.47
COC(=O)[C@]12CCC(C)(C)C[C@H]1C1=CC[C@@H]3[C@@]4(C)C[C@@H](O)[C@H](OS(N)(=O)=O)C(C)(C)[C@@H]4CC[C@@]3(C)[C@]1(C)CC2 | 4.69 | < 4.70 | 4.67 |  |  | 38.6 µM | 
CCNC(=O)[C@]12CCC(C)(C)C[C@H]1C1=CC[C@@H]3[C@@]4(C)C[C@@H](OC(C)=O)[C@H](OC(C)=O)C(C)(C)[C@@H]4CC[C@@]3(C)[C@]1(C)CC2 | < 4.85 | < 4.85 |  |  |  |  | 

Reference: ChEMBL document CHEMBL3779826, “Converting maslinic acid into an effective inhibitor of acylcholinesterases” (Eur J Med Chem, 2015)
